Test results: ChEMBL document CHEMBL3875153, “Design and synthesis of isatin/triazole conjugates that induce apoptosis and inhibit migration of MGC-803 cells” (Eur J Med Chem, 2016)

Assays:
[1] = Cytotoxicity against human MCF7 cells assessed as growth inhibition after 72 hrs by CCK8 assay; format: functional, cell-based; settings: Homo sapiens, MCF7, 72 h; read-out: IC50
How it was run: (§1)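 Exponentially growing cells were trypsinized and seeded at 2 × 10^4 cells/mL (100 µL/well). After 24 h, medium was replaced with compound at 0.5–256 µM (twofold steps). Plates were incubated 72 h at 37 °C, 5% CO2, then with CCK-8 for 4 h. A450 was read. Three independent runs; IC50 given as mean and SD.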

[2] = Cytotoxicity against human MGC803 cells assessed as growth inhibition after 72 hrs by CCK8 assay; format: functional, cell-based, MGC-803; settings: Homo sapiens, MGC-803, 72 h; read-out: IC50; how it was run: as §1
[3] = Cytotoxicity against human GES-1 cells assessed as growth inhibition after 72 hrs by CCK8 assay; format: toxicity, cell-based, GES1; settings: human, GES-1 cells; how it was run: as §1
[4] = Cytotoxicity against human TE1 cells assessed as growth inhibition after 72 hrs by CCK8 assay; format: functional, cell-based, TE-1; settings: Homo sapiens, TE-1, 72 h; read-out: IC50; how it was run: as §1
[5] = Cytotoxicity against human HL-7702 cells assessed as growth inhibition after 72 hrs by CCK8 assay; format: toxicity, cell-based, L02; settings: human, HL-7702 cells; how it was run: as §1
[6] = Cytotoxicity against human SW780 cells assessed as growth inhibition after 72 hrs by CCK8 assay; format: functional, cell-based; settings: Homo sapiens, SW780, 72 h; read-out: IC50; how it was run: as §1

Row | Structure (SMILES) | IC50 [1] [µM] | IC50 [2] [µM] | IC50 at 72 h [3] [µM] | IC50 [4] [µM] | IC50 at 72 h [5] [µM] | IC50 [6] [µM]
1 | O=C(Cn1cc(CN2C(=O)C(=O)c3c(Cl)ccc(Cl)c32)nn1)Nc1ccccc1 | 38.5 | 17.5 | 24.9 | 30.6 | 24.9 | 27
2 | O=C1C(=O)N(Cc2cn(CC(=O)N3CCCCC3)nn2)c2c(Cl)ccc(Cl)c21 | 34.6 | 18.7 | 50.7 | 40.6 | 39.3 | 29.7
3 | O=c1[nH]cc(F)c(=O)[nH]1 [FLUOROURACIL] | 13.2 | 10.6 | 13.8 | 17.3 | 12.8 | 6.99
4 | O=C(Cn1cc(CN2C(=O)C(=O)c3c(Cl)ccc(Cl)c32)nn1)NC1CCCCC1 | 51.8 | 17.4 | 47.4 | 25.2 | 83.9 | 93.3
5 | CC(C)(C)OC(=O)N1CCN(C(=O)Cn2cc(CN3C(=O)C(=O)c4c(Cl)ccc(Cl)c43)nn2)CC1 | 46.9 | 22 | 84.2 | 39.2 | 42 | > 128
